# Laboratory results reported in article PMC9486669 (Veterinary and Animal Science, 2022).
# Where “and” joins values, the source holds several entries; their conditions need not be identical. Equal entries are not always repeated. Entries after “also recorded” stand apart in the source; their conditions may differ.
# What was measured:
# [1] = GNL plasma levels after yeast-encapsulated GNL in the FEC trial; assay type: in vivo, Corriedale lambs; details: lambs; yeast-encapsulated GNL 100 mg/kg oral, four doses every 24 h
# [2] = tested on: Caenorhabditis elegans; details: read-out: LC50 (mortality); in vitro; ref Abdel-Rahman et al., 2013; cited from earlier work
# [3] = tested on: Ancylostoma ceylanicum and Trichuris muris; details: encapsulated monoterpene, in vitro; ref Mirza et al., 2020; cited from earlier work
# [4] = tested on: FMO; experiment: FMO-dependent metabolism: BZ N-oxidase activity in sheep liver microsomes; assay type: in vitro ADME
# [5] = tested on: Haemonchus contortus; details: in vitro; ref Helal et al., 2020; cited from earlier work
# [6] = tested on: Trichostrongylus axei; details: in vitro; ref Helal et al., 2020; cited from earlier work
# [7] = tested on: Teladorsagia circumcincta; details: in vitro; ref Helal et al., 2020; cited from earlier work
# [8] = assay type: in vivo, Corriedale lambs; details: lambs
# [9] = rats, cited from earlier work
# [10] = tested on: Haemonchus contortus; experiment: Fecal egg count reduction in lambs infected with resistant H. contortus; assay type: in vivo
# Outline: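 Corriedale lambs artificially infected with a resistant H. contortus isolate received yeast-encapsulated test compound, 100 mg/kg orally, as four doses every 24 h. Faeces were sampled on days −1, 7 and 14, and epg was counted by modified McMaster (sensitivity 10 epg). FECR was calculated per McKenna from arithmetic mean epg: day −1 (T1) versus days 7 and 14 (T2).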
# [11] = tested on: ruminal incubations; details: ref Miró et al., 2020b; cited from earlier work
# [12] = biological target: T1, CYP1A1 (Ovis aries, UniProt P56591); details: sheep liver microsomes, ref Miró et al. 2020b, 2020c; cited from earlier work
# T1 sequence (P56591 1-519): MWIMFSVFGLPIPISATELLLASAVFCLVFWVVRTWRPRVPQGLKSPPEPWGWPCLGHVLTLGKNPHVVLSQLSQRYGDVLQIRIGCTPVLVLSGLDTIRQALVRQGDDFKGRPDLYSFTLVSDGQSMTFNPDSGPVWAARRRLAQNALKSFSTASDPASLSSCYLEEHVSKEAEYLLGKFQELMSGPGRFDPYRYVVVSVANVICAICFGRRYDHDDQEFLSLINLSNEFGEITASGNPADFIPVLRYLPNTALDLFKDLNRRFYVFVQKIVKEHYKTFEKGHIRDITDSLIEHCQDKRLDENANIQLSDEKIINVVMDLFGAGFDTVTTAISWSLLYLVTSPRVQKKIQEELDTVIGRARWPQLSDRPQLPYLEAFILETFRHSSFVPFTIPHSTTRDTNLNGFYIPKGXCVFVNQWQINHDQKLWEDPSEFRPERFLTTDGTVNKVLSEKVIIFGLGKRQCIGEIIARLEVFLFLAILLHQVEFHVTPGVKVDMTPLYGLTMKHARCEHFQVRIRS
# [13] = tested on: gram-positive and negative bacteria; details: ref Nagoor Meeran et al., 2017; cited from earlier work
# [14] = tested on: sheep liver microsomes; details: ref Miró et al. 2020b, 2020c; cited from earlier work
# [15] = tested on: FMO; details: sheep liver microsomes, ref Miró et al. 2020b, 2020c; cited from earlier work
# [16] = ref Miró et al., 2020b; cited from earlier work
# [17] = tested on: Rhipicephalus microplus; details: encapsulated in Saccharomyces cerevisiae; ref da Silva Lima et al., 2017; cited from earlier work
structure (smiles),measurement,setting,value
"CC(C)=CCC/C(C)=C/CO [GNL, 3,7-dimethylocta-trans-2,6-dien-1-ol]",time of GNL detection in plasma,[1],detected in plasma only at 1 h post-treatment; also recorded: detected in plasma only at 1 h post-administration
same,LC50,[2],14 µg/mL
same,classification of action,[3],fast acting at a moderately high dose
same,"BZ N-oxidase activity, lower compared to absence of GNL",[4]; 0.2 mM GNL,65.5 ± 13.6%
same,"BZ N-oxidase activity (FMO pathway), lower compared to absence of GNL",[4]; 2 mM GNL,84.5 ± 4.84% and 84.5%
same,reduction of larval motility,[5],82%
same,reduction of larval motility,[6],90%
same,reduction of larval motility,[7],94%
same,mean GNL plasma concentration expressed,[8]; 1 h after second oral dose of GNL 100 mg/kg,0.02 mM
same,mean GNL plasma concentration,[8]; 1 h after second oral dose of GNL 100 mg/kg (emulsion),3.04 ± 1.33 µg/mL and 3.04 µg/mL
same,elimination half-life,"[9]; intravenous infusion of 12.5 mg, ref Pavan et al. (2018)",about 12 min
same,time at which Cmax in the bloodstream was achieved,"[9]; oral administration, ref Pavan et al., 2018",30 min
same,effect on fecal egg counts,"[10]; 7 and 14 days after first dose, four doses of GNL",did not significantly decrease
same,"FECR (fecal egg count reduction), in vivo efficacy","[10]; day 14, lambs, GNL 100 mg/kg oral x 4, 95% LCL-UCL 0-82.3",40.5%
"Cc1ccc(C(C)C)c(O)c1 [TML, thymol]",effect on formation of ABZ from ABZSO,[11],completely abolish
same,effect on CYP1A1-dependent metabolism,[12],inhibited
same,MIC,[13],150 µg/mL
same,effect on S-oxygenation of ABZ,[14],delayed
same,effect on FMO-dependent metabolism,[15],inhibited
same,effect on systemic exposure of ABZ metabolites,[16],did not improve
Cc1ccc(C(C)C)cc1O [carvacrol],decrease of LC50 after encapsulation compared to non-encapsulated,[17],2.5 fold
